Source: PubChem BioAssay
An excerpt weighted towards active compounds, which were near 6.7% of everything screened.
PREPL inhibitor: human PREPL enzyme inhibition | Q4J6C6 | recombinant PREPL, fluorescence polarization activity-based probe | inhibition, % at 5.96 µM | actives 0.68% (n = 320,000) | AID 2751; in the data active = inhibition above about 43%;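 also: 0% = enzyme with DMSO and 100% = wells lacking enzyme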
Target sequence (Q4J6C6 whole entry, looked up): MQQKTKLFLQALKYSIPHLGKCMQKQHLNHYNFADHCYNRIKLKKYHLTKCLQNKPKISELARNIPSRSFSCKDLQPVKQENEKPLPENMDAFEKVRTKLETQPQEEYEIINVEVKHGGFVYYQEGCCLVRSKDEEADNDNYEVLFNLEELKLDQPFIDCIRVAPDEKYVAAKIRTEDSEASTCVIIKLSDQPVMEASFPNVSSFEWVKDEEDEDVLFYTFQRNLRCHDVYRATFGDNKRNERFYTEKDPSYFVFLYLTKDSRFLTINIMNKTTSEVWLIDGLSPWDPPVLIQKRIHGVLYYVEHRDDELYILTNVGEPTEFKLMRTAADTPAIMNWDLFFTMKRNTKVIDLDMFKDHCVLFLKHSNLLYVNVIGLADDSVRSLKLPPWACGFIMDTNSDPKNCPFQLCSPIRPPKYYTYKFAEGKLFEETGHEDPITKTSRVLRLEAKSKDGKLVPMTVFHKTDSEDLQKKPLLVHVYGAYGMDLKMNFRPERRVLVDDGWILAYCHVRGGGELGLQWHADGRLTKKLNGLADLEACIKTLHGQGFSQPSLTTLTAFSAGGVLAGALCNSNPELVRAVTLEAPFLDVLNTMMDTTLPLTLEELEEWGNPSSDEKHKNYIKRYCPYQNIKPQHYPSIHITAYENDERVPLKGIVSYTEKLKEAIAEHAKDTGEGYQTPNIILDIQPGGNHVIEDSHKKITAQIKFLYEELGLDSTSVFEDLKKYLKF
GRIN3A LBD mod: NR3A (human) ligand-binding domain modulation; NR3A LBD differential scanning fluorimetry, Tm shift; 0% = protein alone, 100% = glycine-bound protein; Tm shift relative to glycine control, % at 25 µM; actives 2.5% (n = 340,000);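 active = melting temperature shift of at least 10% of the positive control shift, at one fixed dose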
CSC inhib: cancer stem cell inhibition; inhibition, % at 7.5 µM; actives 1.1% (n = 300,000); AID 2717; cancer stem cell-like cells viability, luminescence; in the data active = inhibition above about 75%; tested in HMLE shEcad cells
CHOP inh: inhibitors of CHOP induction in ER stress response. CHO-K1 CHOP-promoter luciferase, tunicamycin-induced, 15-18 h. inhibition, % at 10 µM. actives 3.8% (n = 220,000). AID 2732;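 active = compounds that reduced the stress-induced luciferase reporter signal by more than about 70% of percent inhibition, limit read from the data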;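 also: 0% = tunicamycin plus vehicle and 100% = wells without tunicamycin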
T cruzi inh: blocks replication of Trypanosoma cruzi; actives 1.4% (n = 300,000); T. cruzi beta-gal in NIH3T3, luminescence, 90 h; inhibition, % (concentration not given with the values);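 active = mean inhibition across valid replicates above about 55%, limit read from the data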;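 also: signal also drops with host cell toxicity which is not excluded here; 0% = plate median of DMSO wells and 100% = zero luminescence signal; higher percent means less beta-gal luminescence so fewer parasites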
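Material: NIH/3T3 host cells with β-galactosidase reporter T. cruzi; Input: 5,000 host fibroblasts per well; Medium: DMEM, 2% fetal bovine serum; Compound: 50 nL DMSO compound solution per well; Schedule: 3 h host attachment, then at least 90 h co-culture; Detection: luminescent β-galactosidase signal after 60 min lysis.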
Beta apoptosis: blocks beta cell apoptosis. protection from apoptosis, % (no concentration beside the values). actives 0.8% (n = 300,000). AID 435005. INS-1E cytokine-induced death, ATP luminescence, 48 h; percent of positive-control rescue, neutral wells zero;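 active = Every replicate reaches about 75%, or at least half do and their mean reaches it too, limit read from the data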;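 also: 0% = cytokine-treated negative control wells and 100% = positive control rescue; higher means more ATP so stronger rescue from cytokine killing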
Starred values were filed as active, the others as inactive; ? = inconclusive; · = no result shown.

SMILES	PREPL inhibitor	GRIN3A LBD mod	CSC inhib	CHOP inh	T cruzi inh	Beta apoptosis
Cc1ccc(NP(=O)(c2ccc(N(C)C)cc2NC(=O)c2cccs2)N2CCOCC2)cc1 (configuration not stated)	20	-8	33	4	57*	9
CN(C(=O)CCNC(=O)Cn1cnc2ccccc2c1=O)c1ccccc1F	-3	1	·	·	-3	-3
COc1cc(OC)cc(C(=O)N[C@H](C(=O)OCC(N)=O)C(C)C)c1	-4	11*	-10	21	-17	-6
Cc1csc(=O)n1CC(=O)OCC(=O)NC(C)c1ccc(F)cc1 (configuration not stated)	-1	1	·	·	·	-4
CC(C)(c1cc(Br)c(O)c(Br)c1)c1cc(Br)c(O)c(Br)c1	4	-13	103*	·	·	9
CCOC(=O)c1c(C)c(C(=O)N2CCN(C(=O)c3ccco3)CC2)c(C)n1C	4	0	-4	4	0	-4
CCOC(=O)c1c(COc2ccccc2)oc2ccc(O)cc12	4	-9	-1	·	5	-2
C/C(=C\c1ccc(C(=O)O)cc1)c1ccc2c(c1)C(C)(C)CCC2(C)C	4	-1	101*	0	·	-15
Cc1c(NC(=S)NC(=O)c2cccc(Br)c2)c(=O)n(-c2ccccc2)n1C	4	0	-27	·	-39	-11
CC(=O)Nc1ccc(-c2cc(-c3ccccc3)nc(-c3ccccc3)n2)cc1	-11	36*	-9	31	4	10
C/C(=N\NC(=O)CNc1cccc(C(F)(F)F)c1)c1ccc(Br)cc1	-1	18*	6	94*	5	-6
CC(=O)Nc1ccc(NC(=O)CSc2ccc(-c3ccc(-n4ccnc4)cc3)nn2)cc1	20	17*	4	·	0	·
CCCCCCCCC(=O)NNC(=O)c1c(O)c2ccccc2n(CC)c1=O	2	-10	·	52	-17	-2
Cc1csc(NC(=O)CCC(=O)N(CC(=O)NC2CCCC2)Cc2ccccc2)n1	-14	-4	-2	·	1	-4
O=S(=O)(Cc1cc(Sc2ccc(Cl)cc2)nc(-c2ccccc2)n1)c1ccccc1	1	-1	-4	3	55*	6
COc1ccc(NC(=O)c2sccc2SCc2cccc(C(F)(F)F)c2)cc1	10	3	22	23	69*	1
COc1ccc(/C=C/C(=O)C2(O)CCCCC2)cc1OC	1	-1	7	-25	6	-10
CCOc1ccc2nc(NC(=O)Cc3cccs3)sc2c1	13	-8	-13	34	7	-2
O=C(Nc1ccc2sccc2c1)c1ccc(Cl)s1	-12	23*	-15	-46	-14	8
Cc1ccc(S(=O)(=O)N(CCCO)CC(O)CON=C2c3ccccc3-c3ccccc32)cc1 (configuration not stated)	7	-2	35	41	65*	-1
CSCCC(NC(=O)c1ccccc1Br)C(=O)NCC(c1ccco1)N1CCCCC1 (configuration not stated)	0	1	·	·	0	-2
CCOC(=O)C1(CC2CCCCO2)CCN(Cc2cc(F)ccc2-n2cccn2)CC1 (configuration not stated)	8	5	-12	76*	-28	2
N#C/C(=C\c1ccc(Cl)cc1)C(=O)Nc1cccnc1	15	3	18	-7	-9	3
NS(=O)(=O)c1ccc(CNC(=O)c2cc(-c3cccnc3)nc3ccc(Br)cc23)cc1	-3	-5	-7	·	-2	6
Cc1ccc(CNCC(O)(c2ccccc2)c2ccc(F)cc2)cc1 (configuration not stated)	-47	0	14	51	17	3
SMILES	PREPL inhibitor	GRIN3A LBD mod	CSC inhib	CHOP inh	T cruzi inh	Beta apoptosis
Nc1nc(-c2ccccc2)nn1C(=O)Cc1ccccc1	0	6	-5	-6	-1	-8
O=C(CNc1ccccc1)N/N=C/c1ccc2c(c1)OCCO2	12	16*	·	26	-2	-14
COc1cc(OC)cc(-c2cc3nc(C)c(CCC(=O)NCc4ccccc4)c(C)n3n2)c1	15	-2	-6	84*	32	5
Cc1cc(C)cc(NC(=S)Nc2ccc3cn[nH]c3c2)c1	-1	15*	-15	13	-10	3
O=c1cc(N2CCCCC2)c(-c2ccccc2)nn1Cc1ccc(Cl)cc1	5	4	103*	71*	48	·
C[C@H](CO)N1C[C@H](C)[C@H](CN(C)Cc2ccc(-c3ccccc3)cc2)Oc2ccc(NS(=O)(=O)c3ccccc3)cc2CC1=O	27	-4	97*	·	·	-5
O=C(CN1CCN(C(=O)c2ccco2)CC1)Nc1cc(C(F)(F)F)ccc1Cl	4	14*	-9	0	3	3
COc1cc(OC)cc(C(=O)NC(=S)Nc2ccc(NC(=O)c3ccco3)cc2)c1	-1	18*	-3	-21	-17	-2
Cc1ccc(NC(=S)NNc2ncc(C(F)(F)F)cc2Cl)cc1	8	-5	-4	57	-10	11
Cc1nonc1OCCNC(=O)C12CC3CC(CC(C3)C1)C2	-3	-1	0	-7	-12	2
Cc1oc2c(c1C(=O)N1CCC(C)CC1)C(=O)c1ccccc1C2=O	2	0	?	4	37	110*
CN(C)CCN(C(=O)c1ccc2c(c1)OCCO2)c1nc2ccc(Cl)cc2s1	3	1	3	-5	57*	-10
O=C(Nc1nc(-c2ccccc2)cs1)c1cccs1	3	1	-2	49	10	5
COc1cc2c(cc1OC)C(COc1ccc(F)cc1)NCC2 (configuration not stated)	16	271*	11	·	20	-1
CS(=O)(=O)N(Cc1ccc(Cl)cc1)c1ccc(C(=O)N/N=C/c2cc3ccccc3nc2Cl)cc1	9	10*	20	13	25	9
CN(C)CCCN1c2ccccc2Sc2ccc3ccccc3c21	·	-1	·	·	·	·
CC(C)(C)c1ccc(C(=O)N2CCNCC2)cc1	-8	-2	-9	31	13	3
O=S(=O)(c1ccc(NC(=S)NN=Cc2ccccc2O)cc1)N1CCCCC1	·	3	·	·	·	·
